From ChEMBL document CHEMBL3259792 (Eur J Med Chem, 2014)
pEC50, pIC50: −log10 of the molar value.

Columns and labels:
[1] = test system: Human immunodeficiency virus 1; assay: Ratio of EC50 for HIV1 harboring reverse transcriptase Y181C mutant to EC50 for wild type HIV1 NL4.3; format: functional
In short: (§1)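 Fold change is the EC50 against the named mutant strain divided by the EC50 against wild-type HIV-1 NL4-3. […] Means of 2–3 independent experiments in triplicate.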

[2] = biological target: T1, Human immunodeficiency virus type 1 reverse transcriptase (Human immunodeficiency virus 1, UniProt Q72547); assay: Inhibition of HIV1 wild-type reverse transcriptase Y181I/Y181C mutant using [3H]dTTP by scintillation counting
[3] = biological target: T1, Human immunodeficiency virus type 1 reverse transcriptase; assay: Inhibition of HIV1 wild-type reverse transcriptase using [3H]dTTP by scintillation counting
[4] = test system: Human immunodeficiency virus 1; assay: Antiviral activity against HIV1 harboring reverse transcriptase Y181C mutant infected in human MT4 cells assessed as inhibition of virus-induced cell death measured after 5 days of infection by MTT method; format: functional, organism-based; conditions: Human immunodeficiency virus 1, MT4, 120 h
In short: (§2)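 MT-4 cells infected with the named NNRTI-resistant HIV-1 RT mutant strain, in the presence of a range of compound concentrations. Viable cells counted at day 5 post-infection by tetrazolium (MTT) colorimetry. […] Mean of 2–3 independent experiments, each in triplicate.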

[5] = test system: Human immunodeficiency virus 1; assay: Antiviral activity against HIV1 harboring reverse transcriptase K103N mutant infected in human MT4 cells assessed as inhibition of virus-induced cell death measured after 5 days of infection by MTT method; format: functional, organism-based; conditions: Human immunodeficiency virus 1, MT4, 120 h; in short: as §2
[6] = test system: Human immunodeficiency virus 1; assay: Antiviral activity against HIV1 harboring reverse transcriptase Y188L mutant infected in human MT4 cells assessed as inhibition of virus-induced cell death measured after 5 days of infection by MTT method; format: functional, organism-based; conditions: Human immunodeficiency virus 1, MT4, 120 h; in short: as §2
[7] = test system: Human immunodeficiency virus 1; assay: Antiviral activity against HIV1 NL4.3 infected in human MT4 cells assessed as inhibition of virus-induced cell death measured after 5 days of infection by MTT method; format: functional, organism-based; conditions: Human immunodeficiency virus 1, NL4.3, MT4, 120 h
In short: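 Lymphoid MT-4 cells (NIH AIDS Reagent Program) infected with HIV-1 NL4-3 in the presence of varying compound concentrations. On day 5 post-infection, viable cells were counted by MTT tetrazolium colorimetry. EC₅₀ = concentration inhibiting virus-induced cell death by 50%. Means of two to three independent experiments, each in triplicate.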

[8] = Cytotoxicity against human MT4 cells assessed as cell viability by MTT assay; format: cell-based
In short: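 Mock-infected MT-4 cells exposed to a range of compound concentrations. Viable cells measured by MTT colorimetry at day 5. CC₅₀ = concentration causing 50% death of non-infected cells. Means of two to three independent experiments, each in triplicate.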

[9] = Selectivity index, ratio of CC50 for human MT4 cells to EC50 for HIV1 NL4.3 infected in human MT4 cells; format: toxicity, cell-based; conditions: read-out: Ratio CC50/EC50
In short: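 Ratio CC₅₀/EC₅₀. CC₅₀ is from mock-infected MT-4 cells and EC₅₀ from HIV-1 NL4-3-infected MT-4 cells, both read by MTT at day 5 post-infection.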

[10] = biological target: Human immunodeficiency virus type 1 reverse transcriptase (Human immunodeficiency virus 1, UniProt Q72547, K103N); assay: Inhibition of HIV1 wild-type reverse transcriptase K103N mutant using [3H]dTTP by scintillation counting
[11] = test system: Human immunodeficiency virus 1; assay: Ratio of EC50 for HIV1 harboring reverse transcriptase K103N mutant to EC50 for wild type HIV1 NL4.3; format: functional; in short: as §1
[12] = test system: Human immunodeficiency virus 1; assay: Ratio of EC50 for HIV1 harboring reverse transcriptase Y188L mutant to EC50 for wild type HIV1 NL4.3; format: functional; in short: as §1
[13] = test system: Human immunodeficiency virus 1; assay: Ratio of EC50 for HIV1 harboring reverse transcriptase K103N/Y181C double mutant to EC50 for wild type HIV1 NL4.3; format: functional; in short: as §1
[14] = test system: Human immunodeficiency virus 1; assay: Antiviral activity against HIV1 harboring reverse transcriptase K103N/Y181C double mutant infected in human MT4 cells assessed as inhibition of virus-induced cell death measured after 5 days of infection by MTT method; format: functional, organism-based; conditions: Human immunodeficiency virus 1, MT4, 120 h; in short: as §2
[15] = test system: Human immunodeficiency virus 1; assay: Ratio of EC50 for HIV1 harboring reverse transcriptase […] mutant to EC50 for wild type HIV1 NL4.3; format: functional; in short: as §1
[16] = test system: Human immunodeficiency virus 1; assay: Antiviral activity against HIV1 harboring reverse transcriptase […] mutant infected in human MT4 cells assessed as inhibition of virus-induced cell death measured after 5 days of infection by MTT method; format: functional, organism-based; conditions: Human immunodeficiency virus 1, MT4, 120 h; in short: as §2
[17] = test system: Human immunodeficiency virus 2; assay: Antiviral activity against HIV-2 ROD infected in human CEM cells assessed as protection of cells monitored by giant cell formation by microscopy; format: functional, organism-based; conditions: Human immunodeficiency virus 2, ISOLATE ROD, CCRF-CEM
In short: (§3)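 Human CEM cultures (~3 × 10⁵ cells/mL) infected with ~100 CCID₅₀ per mL of HIV-1 IIIB or HIV-2 ROD, seeded with serial compound dilutions. Incubated 4 days at 37 °C; syncytium (giant cell) formation scored by microscopy. EC₅₀ = concentration protecting cells from viral cytopathicity by 50%. Means of two to three independent experiments, each in triplicate.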

[18] = test system: Human immunodeficiency virus 1; assay: Antiviral activity against HIV1 3B infected in human CEM cells assessed as protection of cells monitored by giant cell formation by microscopy; format: functional, organism-based; conditions: Human immunodeficiency virus 1, 3B, CCRF-CEM; in short: as §3
[19] = biological target: Human immunodeficiency virus type 1 reverse transcriptase (Human immunodeficiency virus 1, UniProt Q72547, L100I); assay: Inhibition of HIV1 wild-type reverse transcriptase L100I mutant using [3H]dTTP by scintillation counting
In short: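 RNA-dependent DNA polymerase activity of recombinant RT (2–4 nM) on poly(rA)/oligo(dT) 10:1 with [3H]dTTP (1 Ci/mmol). Incubation at 37 °C. Acid-insoluble radioactivity collected on GF/C filters after 5% cold TCA, counted by scintillation.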

| Structure (SMILES) | Ratio EC50 [1] | pIC50 [2] | pIC50 [3] | pEC50 [4] | pEC50 [5] | pEC50 [6] | pEC50 [7] | CC50 [8] | selectivity ratio [9] | pIC50 [10] | Ratio EC50 [11] | Ratio EC50 [12] | Ratio EC50 [13] | pEC50 [14] | Ratio EC50 [15] | pEC50 [16] | pEC50 [17] | pEC50 [18] | pIC50 [19] |
| --- | --- | --- | --- | --- | --- | --- | --- | --- | --- | --- | --- | --- | --- | --- | --- | --- | --- | --- | --- |
| Cc1ccc(CNC(=O)c2[nH]c3ccc(Cl)cc3c2S(=O)(=O)c2cc(C)cc(C)c2)cc1 | 103 | < 4.70 | 7.30 | 6.67 | 6.41 | < 4.67 | 8.68 | 21200 nM | 10100 | < 4.70 | 183 | >10105 | >10105 | < 4.67 | – | – | – | – | – |
| COc1ccc(CNC(=O)c2[nH]c3ccc(Cl)cc3c2S(=O)(=O)c2cc(C)cc(C)c2)cc1 | 100 | < 4.70 | 8.43 | 7.68 | 7.68 | < 4.41 | 9.68 | 39900 nM | 190000 | < 4.70 | 100 | >186557 | >186557 | < 4.41 | – | – | – | – | – |
| Cc1cc(C)cc(S(=O)(=O)c2c(C(=O)NCc3ccc(Cl)cc3)[nH]c3ccc(Cl)cc23)c1 | 55 | < 4.70 | 7.24 | 6.35 | 6.99 | < 4.29 | 8.09 | > 51300 nM | > 6260 | 5.12 | 13 | >6255 | >6255 | < 4.29 | – | – | – | – | – |
| Cc1cc(C)cc(S(=O)(=O)c2c(C(=O)NCc3ccc([N+](=O)[O-])cc3)[nH]c3ccc(Cl)cc23)c1 | 35 | < 4.70 | 7.30 | 7.15 | 6.92 | < 4.30 | 8.70 | > 50200 nM | > 25100 | 6.66 | 60 | >25103 | >25103 | < 4.30 | – | – | – | – | – |
| Cc1cc(C)cc(S(=O)(=O)c2c(C(=O)NCc3ccc(N(C)C)cc3)[nH]c3ccc(Cl)cc23)c1 | 85 | – | – | 5.99 | 6.49 | < 4.39 | 7.92 | 40700 nM | 3360 | – | 27 | >3332 | >3332 | < 4.39 | – | – | – | – | – |
| Cc1cc(C)cc(CNC(=O)c2[nH]c3ccc(Cl)cc3c2S(=O)(=O)c2cc(C)cc(C)c2)c1 | >476 | < 4.70 | 5.15 | < 5.70 | 6.74 | – | 8.38 | > 52000 nM | > 12400 | < 4.70 | 43 | – | >12332 | < 4.29 | 15 | 7.19 | < 5.70 | 7.55 | 5.23 |
| Cc1cc(C)cc(S(=O)(=O)c2c(C(=O)NCCc3ccccc3Cl)[nH]c3ccc(Cl)cc23)c1 | 63 | < 4.70 | 6.88 | 6.60 | 7.43 | – | 8.40 | 45000 nM | 11200 | 5.50 | 9.3 | – | 11243 | 4.35 | 6 | 7.62 | < 5.00 | 8.03 | 6.57 |
| Cc1cc(C)cc(S(=O)(=O)c2c(C(=O)NCCc3cccc(Cl)c3)[nH]c3ccc(Cl)cc23)c1 | 218 | < 4.70 | 7.08 | 6.06 | 6.74 | – | 8.40 | 29100 nM | 7270 | 5.23 | 45 | – | 7274 | 4.54 | 7.8 | 7.51 | < 5.00 | 7.96 | 8.00 |
| Cc1cc(C)cc(S(=O)(=O)c2c(C(=O)NCCc3ccc(Cl)cc3)[nH]c3ccc(Cl)cc23)c1 | 36 | < 4.70 | 7.05 | 5.77 | ≤ 5.70 | – | 7.27 | 32400 nM | 602 | 7.22 | >=37 | – | 602 | 4.49 | 3.5 | 6.72 | < 5.00 | 7.17 | 6.02 |
| Cc1cc(C)cc(S(=O)(=O)c2c(C(=O)NCCc3ccccc3C)[nH]c3ccc(Cl)cc23)c1 | – | < 4.70 | 6.54 | – | 7.00 | – | – | > 52000 nM | > 8380 | 4.91 | 16 | – | >8383 | < 4.28 | 3.2 | 7.70 | < 5.00 | 8.04 | 6.70 |
| Cc1ccc(CCNC(=O)c2[nH]c3ccc(Cl)cc3c2S(=O)(=O)c2cc(C)cc(C)c2)cc1 | 79 | < 4.70 | 5.70 | 5.74 | < 4.30 | – | 7.64 | > 52000 nM | > 2270 | < 4.70 | 2183 | – | >2268 | < 4.28 | – | – | < 4.30 | 7.48 | 4.79 |
| Cc1cc(C)cc(S(=O)(=O)c2c(C(=O)NCC(C)c3ccccc3)[nH]c3ccc(Cl)cc23)c1 (racemic) | 1386 | – | – | 6.54 | 7.54 | < 4.70 | 9.68 | 19900 nM | 94900 | – | 138 | >94938 | >94938 | < 4.70 | – | – | – | – | – |
| O=C1Nc2ccc(Cl)cc2[C@@](C#CC2CC2)(C(F)(F)F)O1 [EFAVIRENZ] | – | – | – | 6.80 | 6.89 | 6.12 | 7.80 | > 15800 nM | – | – | – | – | – | < 6.50 | – | 7.66 | < 5.00 | – | – |
| Cc1ccnc2c1NC(=O)c1cccnc1N2C1CC1 [NEVIRAPINE] | – | – | – | < 5.43 | < 5.43 | < 5.43 | 6.95 | > 18800 nM | – | – | – | – | – | < 5.43 | – | 7.22 | < 5.00 | – | – |
| Cc1cn([C@H]2C[C@H](N=[N+]=[N-])[C@@H](CO)O2)c(=O)[nH]c1=O [ZIDOVUDINE] | 1.6 | – | – | 8.22 | 7.80 | 7.48 | 8.43 | > 30600 nM | > 8270 | – | 4.3 | 8.9 | – | 7.80 | – | – | – | – | – |
